Assay outcomes: PubChem BioAssay, several laboratories
This excerpt belongs to a sample that is enriched for hits.
PfG6PD inh: PfG6PD (Plasmodium falciparum) enzyme inhibition. hit rate 0.78% among 350,000. PfGluPho enzyme, NADPH resazurin-diaphorase fluorescence. inhibition, % at 20 µM;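 active = inhibition reaching at least a set limit at 20 µM in the primary screen, cut at about 59% in these data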;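 also: 0% = DMSO wells with substrate and 100% = DMSO wells lacking glucose-6-phosphate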
Redox H2O2 prof: compounds producing H2O2 with reducing agent – biochemical, NIH compound library profiling, artefact control for MLSCN library redox annotation, primary screen | DTT-dependent redox cycling H2O2, phenol red/HRP absorbance; 100% = 100 µM peroxide control, 0% = buffer | activation, % at 10 µM | hit rate 0.03% among 200,000 | AID 878;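 active = activation of at least 50% relative to the plate's high and low controls in the primary single-dose screen; inactive = activation below 50%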;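 also: compound incubated with DTT at 0.8 mM final as the reducing agent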
L major viab: Leishmania major promastigote growth inhibition | Leishmania major promastigotes, resazurin fluorescence viability | inhibition, % at 10 µM | hit rate 9% among 200,000 | AID 1063;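 also: promastigotes grown with compound for 44 hours at 28 °C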
Diaphorase act: counter-screen for diaphorase-based assays: diaphorase activators and chemical reducers; activation factor at 20 µM; hit rate 0.005% among 190,000; Diaphorase/resazurin coupled assay, resorufin fluorescence, 16 min; active compounds read high; 1 = vehicle wells, 0 = NADH-free wells;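 active = diaphorase activity raised at least twofold by the compound at 20 µM; inactive = activation factor below 2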
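Assay system: bacterial diaphorase enzyme (C. kluyveri) / Input: enzyme 0.07 U/mL final / Medium: 50 mM HEPES pH 7.4 with 4.542 mM MgCl2, 0.005% Tween 20 / Doses: single compound dose of 20 µM, 1% DMSO final / Incubation: 16 min enzyme reaction, ambient temperature / Signal: fluorescence, excitation 544 nm and emission 590 nm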
G6PDH counter: counter-screen for G6PDH assay hits: L. mesenteroides G6PDH inhibition | inhibition, % at 5 µM | AID 1020 | hit rate 0.12% among 200,000 | Purified L. mesenteroides G6PDH, diaphorase/resazurin coupled fluorescence, 45 min
Diaphorase inh: inhibits diaphorase or chemically oxidizes, flagging diaphorase assay artifacts. diaphorase resazurin-to-resorufin fluorescence, NADH, 16 min; bacterial (C. kluyveri) enzyme, not human. inhibition, % at 20 µM. hit rate 0.69% among 190,000;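 active = primary screen inhibition at 20 µM above a set limit, cut at about 50% in these data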;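 also: plate controls were DMSO with full reaction for no effect and wells lacking NADH for full effect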
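Detection: fluorescence of resorufin formed from resazurin, Ex 544/Em 590 nm; test system: Clostridium kluyveri diaphorase enzyme; amount: 0.14 U/mL diaphorase, enzyme working solution; times: 16-min room-temperature incubation before reading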
An asterisk follows results filed as active; . = no result shown. Rule as the data show it, unless noted: active = inhibition above about 50%; inactive = the rest.

SMILES	PfG6PD inh	Redox H2O2 prof	L major viab	Diaphorase act	G6PDH counter	Diaphorase inh
Cc1cc(C)c(NC(=O)Nc2ccc3c(c2)OCO3)c(C)c1	-16	.	.	.	.	.
COc1cc(OC)cc(-c2cc3nc(C)c(CCC(=O)NC(C)CCc4ccco4)c(C)n3n2)c1 (stereo not given)	-8	2	100*	0.7	-34	29
Cc1ccc(N=Nc2c(C)[nH]n(C(N)=S)c2=O)cc1C	-9	0	30	0.9	-5	13
COc1ccc(C2CC(C)(c3ccc(OC)cc3OC)Nc3ccccc3N2)c(OC)c1 (stereo not given)	-6	0	62*	0.7	9	30
CCO[C@@H]1OC(C(=O)N2CCCCCCC2)=C[C@H](C2CCCCC2)[C@H]1CCCO	2	0	7	0.7	21	30
COc1ccc(NC(=O)CNc2cc(S(=O)(=O)N3CCOCC3)ccc2NCC2CCCO2)cc1 (stereo not given)	-4	0	3	0.7	17	35
CCC(=O)OCCNc1cc(SCCC(=O)OC)c2nonc2c1[N+](=O)[O-]	34	1	14	0.3	-10	71*
Cc1ccc(C(=O)C2CCN(CC(=O)N3CCN(c4ccc(F)cc4)CC3)CC2)cc1	-4	0	89*	0.9	0	8
Cc1ccc(S(=O)(=O)Nc2ccc3c(c2)c2c(n3S(=O)(=O)c3ccc(C)cc3)CCCC2=O)cc1	-1	0	-1	0.9	6	11
Cc1cc(C)nc(-n2nc(C)cc2NC(=O)CN2CCc3ccccc3C2)n1	-3	0	54*	0.7	10	31
O=S(=O)(c1ccc(NC(=S)NCCC(c2ccccc2)c2ccccc2)cc1)N1CCOCC1	4	0	60*	1	10	3
Cc1ccc(C(C)NC(=S)NC2CCCCC2)c(C)c1 (stereo not given)	6	.	.	.	.	.
CCOc1cc(/C=C2\SC(=S)N(N3CCOCC3)C2=O)ccc1O	9	.	.	.	.	.
COC(=O)c1cc(NS(=O)(=O)c2ccc(C(C)C)cc2)ccc1N1CCOCC1	7	.	.	.	.	.
O=C(O)c1cccc(S(=O)(=O)Nc2ccc([N+](=O)[O-])cc2O)c1	-25	.	.	.	.	.
COc1ccc(S(=O)(=O)N(CCc2ccccc2)CC(=O)N/N=C/c2ccc3c(c2)OCO3)cc1	-1	0	99*	0.9	12	9
Cc1ccc(C)c2[nH]c(=O)c(C(c3nnnn3Cc3ccccc3)N3CCc4ccccc4C3)cc12 (stereo not given)	16	2	73*	0.7	10	35
Cc1ccc(C(=O)/C=C/c2cn(CC(O)CN3CCOCC3)c3ccccc23)cc1 (stereo not given)	30	0	53*	0.8	4	17
CN=C1S/C(=C\c2cc(C)n(-c3ccccc3F)c2C)C(=O)N1C	4	-5	62*	0.9	-33	6
COc1ccc(-n2nc([N+](=O)[O-])c(=NCCc3ccc(Cl)cc3)n2O)cc1	3	3	26	0.9	-1	11
N#CC1=C(N)SC(N)=C(C#N)C1CCC1CCCCC1	.	1	26	0.5	-3	54*
O=C(OCC(=O)N1CCCCCC1)c1cc(S(=O)(=O)N2CCOCC2)ccc1F	-2	.	.	.	.	.
O=C(CSc1cccc2cccnc12)N/N=C/c1ccc(O)cc1	41	.	.	.	.	.
COc1cccc(C(c2nnnn2Cc2ccccc2)N2CCN(C(=O)c3ccco3)CC2)c1OC (stereo not given)	4	2	79*	0.8	7	17
CNCCCOc1ccc(C)cc1Br	0	4	11	1	8	-1
SMILES	PfG6PD inh	Redox H2O2 prof	L major viab	Diaphorase act	G6PDH counter	Diaphorase inh
CC1=C(C(=O)OC(C)C)C(c2ccc3c(c2)OCO3)NC(=O)N1 (stereo not given)	-4	.	.	.	.	.
CCc1ccc(N(C(=O)c2csnn2)C(C(=O)NC(C)(C)CC)c2ccccn2)cc1 (stereo not given)	-5	-1	-7	0.9	4	5
Cc1c(Br)c(=O)oc2c(Br)c(O)c(O)cc12	-15	0	-5	0.2	26	75*
CC1CCC2(CC1)NC(=S)N(C(C)(C)C)N2 (stereo not given)	59	.	.	.	.	.
CCN(CC)S(=O)(=O)c1ccc(NC(=O)C2CCCN(C(=O)c3ccc(Cl)cc3)C2)cc1 (stereo not given)	-6	0	97*	0.9	-5	12
O=C(CCCN1C(=O)NC2(CCCC2)C1=O)Nc1ccc(Cl)c(S(=O)(=O)N2CCOCC2)c1	1	.	.	.	.	.
